Common to all, as to format: functional
Assay [1] deals with HT-29. The assay can be described thus: Antiproliferative activity against Homo sapiens (human) HT-29 cells after 72 hr by SRB assay. The conditions noted are these: for IC50: HT-29, 72 h, read-out: ID50 (the source's name). The gist of the method: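 HT-29 colon adenocarcinoma cells were plated at 10^5/ml in RPMI 1640/Opti-MEM (1:1) with 5% FBS, antibiotics, 1 mM pyruvate and 2 mM glutamine. Test agents (0.1–100 μg/ml, solvent-matched controls) were added after 24 h and left for 72 h. Cells were TCA-fixed and stained 30 min with 0.4% SRB in 1% acetic acid, dye extracted with 10 mM Tris, OD 540 nm. Triplicates, 3–5 experiments; ID50 (μg/ml).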

In assay [2] the test system is CCRF-CEM. Put plainly: Antiproliferative activity against Homo sapiens (human) CCRF-CEM cells after 72 hr by MTT assay. The conditions noted are these: for IC50: read-out: ID50 (the source's name). The gist of the method:
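Human leukemia CCRF/CEM cells seeded at 10^5/ml in RPMI 1640 with 10% FBS, penicillin/streptomycin and 2 mM L-glutamine at 37°C, 5% CO2. Compounds were added after 24 h at 0.1–100 μg/ml, with acetone or ethanol vehicle controls, and exposure ran 72 h. MTT was given for 4 h, formazan solubilized in SDS/DMF for 24 h, and read at 570 nm. Triplicates, 3–5 repeats; ID50 in μg/ml vs untreated.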
For orientation: Formazan colour is commonly taken as a measure of viable cells.

For assay [3], the system named is MCF7. The assay can be described thus: Antiproliferative activity against Homo sapiens (human) MCF7 cells after 72 hr by SRB assay. The conditions noted are these: for IC50: MCF7, 72 h, read-out: ID50 (the source's name). The gist of the method:
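MCF-7 breast cancer cells at 10^5/ml in Eagle's medium with 10% FBS, antibiotics, 2 mM glutamine, 1.0 mM pyruvate, 1% amino acids and 0.8 mg/l insulin, 37°C, 5% CO2. After 24 h, compounds at 0.1–100 μg/ml (acetone/ethanol controls) were added for 72 h. SRB read-out: cold 50% TCA fixation, 0.4% SRB stain, Tris extraction, 540 nm. Triplicates, repeated 3–5 times; 50% proliferation inhibition dose (ID50, μg/ml).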

Consider 14 compounds from ChEMBL document CHEMBL3046444, “Antiproliferative activity and synthesis of 8-prenylnaringenin derivatives by demethylation of 7-O- and 4'-O-substituted isoxanthohumols” (2012).

Molecules are shown by their SMILES. ≈ marks a conversion by molar mass, not a printed value. Calls of active or inactive are those of the source. The rule behind the calls is not given here.

With `C=CCOc1ccc(C2CC(=O)c3c(O)cc(OCC=C)c(CC=C(C)C)c3O2)cc1` (configuration not stated), the ID50 entry in assay [1], in assay [2] and in assay [3] was “inactive” throughout.
With `CCCCCCCCCCCCCCCC(=O)Oc1ccc(C2CC(=O)c3c(O)cc(OC(=O)CCCCCCCCCCCCCCC)c(CC=C(C)C)c3O2)cc1` (configuration not stated), the ID50 entry in assay [1], in assay [2] and in assay [3] was “inactive” in each case.
For the compound `CCCCCCCCCCCCCCCC(=O)Oc1ccc([C@@H]2CC(=O)c3c(OC)cc(OC(=O)CCCCCCCCCCCCCCC)c(CC=C(C)C)c3O2)cc1`, the ID50 result in assay [1], in assay [2] and in assay [3] was “inactive” in each case.
Take `CC(=O)Oc1ccc(C2CC(=O)c3c(O)cc(OC(C)=O)c(CC=C(C)C)c3O2)cc1` (configuration not stated) [7,4'-DI-O-ACETYL-8-PRENYLNARINGENIN]: the IC50 in assay [1] was found to be 36.1 µg/mL (≈ 85.1 µM); in assay [2], 37 µg/mL (≈ 87.2 µM); in assay [3] it was 28 µg/mL (≈ 66 µM).
`COc1cc(OC(C)=O)c(CC=C(C)C)c2c1C(=O)C[C@@H](c1ccc(OC(C)=O)cc1)O2` [7,4'-DI-O-ACETYLISOXANTHOHUMOL]: the IC50 in assay [1] turned out to be 32.1 µg/mL (≈ 73.2 µM); in assay [2] it was 23.3 µg/mL (≈ 53.1 µM); in assay [3] it was 16.9 µg/mL (≈ 38.5 µM).
For `C=CCOc1ccc([C@@H]2CC(=O)c3c(OC)cc(OCC=C)c(CC=C(C)C)c3O2)cc1` [7,4'-DI-O-ALLYLISOXANTHOHUMOL] the same measures were 6.2 µg/mL (≈ 14.3 µM), 2.7 µg/mL (≈ 6.21 µM) and 5.2 µg/mL (≈ 12 µM).
Consider `COc1ccc(C2CC(=O)c3c(O)cc(OC)c(CC=C(C)C)c3O2)cc1` (configuration not stated) [7,4'-DI-O-METHYL-8-PRENYLNARINGENIN], for which the ID50 result in assay [1] and in assay [2] was “inactive” throughout. The IC50 in assay [3] came to 36.9 µg/mL (≈ 100 µM).
For the compound `COc1ccc([C@@H]2CC(=O)c3c(OC)cc(OC)c(CC=C(C)C)c3O2)cc1` [7,4'-DI-O-METHYLISOXANTHOHUMOL], the IC50 in assay [1] was 6 µg/mL (≈ 15.7 µM); in assay [2] it was 5 µg/mL (≈ 13.1 µM); in assay [3], 6.6 µg/mL (≈ 17.3 µM).
As to `CCCCCOc1ccc([C@@H]2CC(=O)c3c(OC)cc(OCCCCC)c(CC=C(C)C)c3O2)cc1` [7,4'-DI-O-N-PENTYL-8-ISOXANTHOHUMOL], the IC50 in assay [1] amounted to 8.2 µg/mL (≈ 16.6 µM); in assay [2], 4.3 µg/mL (≈ 8.69 µM); in assay [3] it was 7.1 µg/mL (≈ 14.4 µM).
For `CCCCCOc1cc(OC)c2c(c1CC=C(C)C)O[C@H](c1ccc(O)cc1)CC2=O` [7-O-N-PENTYLISOXANTHOHUMOL] the same measures were 6.9 µg/mL (≈ 16.3 µM), 5.4 µg/mL (≈ 12.7 µM) and 8.3 µg/mL (≈ 19.6 µM).
Regarding `CCCCCOc1cc(O)c2c(c1CC=C(C)C)OC(c1ccc(O)cc1)CC2=O` (configuration not stated) [7-O-PENTYL-8-PRENYLNARINGENIN], the IC50 in assay [1] is 10 µg/mL (≈ 24.4 µM); in assay [2], 4.8 µg/mL (≈ 11.7 µM); in assay [3], 3.9 µg/mL (≈ 9.5 µM).
For `COc1cc(O)c(CC=C(C)C)c2c1C(=O)CC(c1ccc(O)cc1)O2` (configuration not stated) [ISOXANTHOHUMOL] the same measures were 32.6 µg/mL (≈ 92 µM), 18.2 µg/mL (≈ 51.4 µM) and 9.4 µg/mL (≈ 26.5 µM).
The matching figures for `CC(C)=CCc1c(O)cc(O)c2c1OC(c1ccc(O)cc1)CC2=O` (configuration not stated) [SOPHORAFLAVANONE B]: 33.2 µg/mL (≈ 97.5 µM), 24.2 µg/mL (≈ 71.1 µM) and 19.4 µg/mL (≈ 57 µM).
On to `COc1cc(O)c(CC=C(C)C)c(O)c1C(=O)/C=C/c1ccc(O)cc1` [XANTHOHUMOL], for which the results for the IC50 in assay [1], in assay [2] and in assay [3] were 3.8 µg/mL (≈ 10.7 µM), 4.1 µg/mL (≈ 11.6 µM) and 4.7 µg/mL (≈ 13.3 µM), respectively.
